Tests used:
[1] = Lipophilicity, log D of the compound at pH 7.4; assay type: physicochemical; settings: buffer
[2] = Dissociation constant, pKa of the compound; assay type: physicochemical
[3] = molecular target: T1, Cytochrome P450 2C8 (Homo sapiens, UniProt P10632); assay: Activity of human recombinant CYP2C8 assessed as enzyme contribution towards compound metabolism at 37 degC; assay type: ADME
T1 sequence (P10632 whole entry): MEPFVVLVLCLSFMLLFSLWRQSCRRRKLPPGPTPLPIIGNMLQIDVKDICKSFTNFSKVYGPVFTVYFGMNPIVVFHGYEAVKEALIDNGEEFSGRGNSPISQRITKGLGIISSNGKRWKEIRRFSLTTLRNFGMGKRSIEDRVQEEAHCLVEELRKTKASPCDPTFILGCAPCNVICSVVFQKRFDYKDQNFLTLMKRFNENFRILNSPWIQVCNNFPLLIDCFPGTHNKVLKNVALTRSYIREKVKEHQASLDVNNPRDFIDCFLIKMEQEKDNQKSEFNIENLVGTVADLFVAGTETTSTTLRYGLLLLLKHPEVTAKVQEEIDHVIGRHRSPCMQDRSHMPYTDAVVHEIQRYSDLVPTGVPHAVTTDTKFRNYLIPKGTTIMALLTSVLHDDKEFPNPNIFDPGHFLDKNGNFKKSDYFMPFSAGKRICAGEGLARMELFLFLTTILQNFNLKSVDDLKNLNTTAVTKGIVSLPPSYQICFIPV
Outline: (§1)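 CYP reaction phenotyping with human recombinant P450 isoforms at 37 °C. Each isoform's share of compound metabolism is given as percent contribution relative to the other isoforms in the test.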

[4] = molecular target: CYP2C19 (Homo sapiens, UniProt P33261); assay: Time dependent inhibition of human recombinant CYP2C19 coexpressed in Escherichia coli at 50 uM using mephenytoin as probe; assay type: ADME
CYP2C19, sequence (P33261 whole entry): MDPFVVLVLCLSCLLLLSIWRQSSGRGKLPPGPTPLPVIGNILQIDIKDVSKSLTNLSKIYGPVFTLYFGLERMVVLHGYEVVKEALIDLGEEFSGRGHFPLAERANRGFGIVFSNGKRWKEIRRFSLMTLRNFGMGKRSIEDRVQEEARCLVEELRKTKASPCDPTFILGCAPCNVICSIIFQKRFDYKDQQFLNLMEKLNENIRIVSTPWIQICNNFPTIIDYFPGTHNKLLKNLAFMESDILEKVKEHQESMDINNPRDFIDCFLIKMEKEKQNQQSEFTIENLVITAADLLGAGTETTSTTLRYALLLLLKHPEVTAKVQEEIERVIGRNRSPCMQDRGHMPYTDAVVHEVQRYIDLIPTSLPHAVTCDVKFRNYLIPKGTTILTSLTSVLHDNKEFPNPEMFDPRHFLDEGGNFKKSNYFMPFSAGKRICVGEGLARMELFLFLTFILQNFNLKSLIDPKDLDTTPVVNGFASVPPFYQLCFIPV
Outline: (§2)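 Time-dependent inhibition of human recombinant P450s. Compound is preincubated 30 min at 37 °C with and without NADPH, then percent inhibition is read. Run at 10 and 50 μM, with the 50 μM value reported.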

[5] = molecular target: T2, Cytochrome P450 2C9 (Homo sapiens, UniProt P11712); assay: Activity of human recombinant CYP2C9 assessed as enzyme contribution towards compound metabolism at 37 degC; assay type: ADME; outline: as §1
T2 sequence (P11712 whole entry): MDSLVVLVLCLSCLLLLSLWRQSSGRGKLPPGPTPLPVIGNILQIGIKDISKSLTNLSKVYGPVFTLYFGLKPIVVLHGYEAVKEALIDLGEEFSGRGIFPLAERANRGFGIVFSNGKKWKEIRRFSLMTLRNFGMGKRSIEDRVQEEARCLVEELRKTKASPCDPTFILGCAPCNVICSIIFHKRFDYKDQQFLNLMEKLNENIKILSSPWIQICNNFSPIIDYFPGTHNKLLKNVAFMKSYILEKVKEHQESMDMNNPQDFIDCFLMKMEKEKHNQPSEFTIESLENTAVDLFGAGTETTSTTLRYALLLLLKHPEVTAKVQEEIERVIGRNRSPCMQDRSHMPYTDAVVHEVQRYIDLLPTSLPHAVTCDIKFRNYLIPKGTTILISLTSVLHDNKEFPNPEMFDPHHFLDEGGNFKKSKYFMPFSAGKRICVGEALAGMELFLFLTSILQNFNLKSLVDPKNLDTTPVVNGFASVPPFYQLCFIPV

[6] = Intrinsic clearance in human liver microsomes at 1 mg/ml; assay type: ADME, Microsome; settings: read-out: CLH
Outline: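 Compound incubated 45 min at 37 °C with human liver microsomes at 1 mg/mL. CLint is taken from the rate of parent disappearance.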

[7] = molecular target: CYP3A4 (Homo sapiens, UniProt P08684); assay: Time dependent inhibition of human recombinant CYP3A4 coexpressed in Escherichia coli at 50 uM using midazolam as probe; assay type: ADME; outline: as §2
CYP3A4, sequence (P08684 whole entry): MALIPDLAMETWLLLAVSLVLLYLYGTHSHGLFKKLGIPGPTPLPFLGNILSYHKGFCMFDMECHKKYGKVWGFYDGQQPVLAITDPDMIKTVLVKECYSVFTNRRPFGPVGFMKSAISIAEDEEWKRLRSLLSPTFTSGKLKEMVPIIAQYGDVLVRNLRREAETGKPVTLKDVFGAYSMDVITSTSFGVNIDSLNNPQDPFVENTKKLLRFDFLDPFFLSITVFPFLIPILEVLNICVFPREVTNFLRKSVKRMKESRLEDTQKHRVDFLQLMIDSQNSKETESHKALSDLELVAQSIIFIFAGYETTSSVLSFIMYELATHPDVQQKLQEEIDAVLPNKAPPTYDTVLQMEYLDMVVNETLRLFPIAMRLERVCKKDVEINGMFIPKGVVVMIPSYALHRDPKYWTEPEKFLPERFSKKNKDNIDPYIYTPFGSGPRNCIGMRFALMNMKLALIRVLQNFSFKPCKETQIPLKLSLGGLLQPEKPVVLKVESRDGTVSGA

[8] = molecular target: T3, CYP1A2 (Homo sapiens, UniProt P05177); assay: Time dependent inhibition of human recombinant CYP1A2 coexpressed in Escherichia coli at 50 uM using phenacetin as probe; assay type: ADME; outline: as §2
T3 sequence (P05177 whole entry): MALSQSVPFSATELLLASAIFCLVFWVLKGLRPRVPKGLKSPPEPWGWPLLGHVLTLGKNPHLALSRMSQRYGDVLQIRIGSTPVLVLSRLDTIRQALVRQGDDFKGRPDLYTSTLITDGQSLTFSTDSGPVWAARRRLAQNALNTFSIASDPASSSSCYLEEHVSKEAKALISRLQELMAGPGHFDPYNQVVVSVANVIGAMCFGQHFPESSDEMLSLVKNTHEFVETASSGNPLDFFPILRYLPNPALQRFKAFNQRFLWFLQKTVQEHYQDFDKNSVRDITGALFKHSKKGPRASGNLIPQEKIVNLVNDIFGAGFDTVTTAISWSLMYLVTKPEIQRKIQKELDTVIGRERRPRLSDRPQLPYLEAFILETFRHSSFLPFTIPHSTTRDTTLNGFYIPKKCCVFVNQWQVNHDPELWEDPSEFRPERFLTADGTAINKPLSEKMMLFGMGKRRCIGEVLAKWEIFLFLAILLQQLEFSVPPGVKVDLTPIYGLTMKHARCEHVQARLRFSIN

[9] = molecular target: T4, Cytochrome P450 1A2 (Homo sapiens, UniProt P05177); assay: Activity of human recombinant CYP1A2 assessed as enzyme contribution towards compound metabolism at 37 degC; assay type: ADME; outline: as §1
T4 sequence (P05177 whole entry): T3 sequence (P05177 whole entry)

[10] = molecular target: T4, Cytochrome P450 1A2; assay: Inhibition of human recombinant CYP1A2 coexpressed in Escherichia coli using phenacetin as probe; assay type: ADME
Outline: (§3)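 Human recombinant cytochrome P450s at 37 °C. Read-out is inhibition of metabolic degradation of each isoform's substrate. Percent inhibition is measured at five test concentrations and converted to IC50.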

[11] = molecular target: T5, Cytochrome P450 3A4 (Homo sapiens, UniProt P08684); assay: Activity of human recombinant CYP3A4 assessed as enzyme contribution towards compound metabolism at 37 degC; assay type: ADME; parameters: concentration or dose not given beside the values; outline: as §1
T5 sequence (P08684 whole entry): as the sequence (P08684 whole entry) above

[12] = molecular target: T6, CYP2C8 (Homo sapiens, UniProt P10632); assay: Time dependent inhibition of human recombinant CYP2C8 coexpressed in Escherichia coli at 50 uM using amodiaquine as probe; assay type: ADME; outline: as §2
T6 sequence (P10632 whole entry): T1 sequence (P10632 whole entry)

[13] = molecular target: T1, Cytochrome P450 2C8; assay: Inhibition of human recombinant CYP2C8 coexpressed in Escherichia coli; assay type: ADME; outline: as §3
[14] = molecular target: CYP2D6 (Homo sapiens, UniProt P10635); assay: Time dependent inhibition of human recombinant CYP2D6 coexpressed in Escherichia coli at 50 uM using bufuralol as probe; assay type: ADME; outline: as §2
CYP2D6, sequence (P10635 whole entry): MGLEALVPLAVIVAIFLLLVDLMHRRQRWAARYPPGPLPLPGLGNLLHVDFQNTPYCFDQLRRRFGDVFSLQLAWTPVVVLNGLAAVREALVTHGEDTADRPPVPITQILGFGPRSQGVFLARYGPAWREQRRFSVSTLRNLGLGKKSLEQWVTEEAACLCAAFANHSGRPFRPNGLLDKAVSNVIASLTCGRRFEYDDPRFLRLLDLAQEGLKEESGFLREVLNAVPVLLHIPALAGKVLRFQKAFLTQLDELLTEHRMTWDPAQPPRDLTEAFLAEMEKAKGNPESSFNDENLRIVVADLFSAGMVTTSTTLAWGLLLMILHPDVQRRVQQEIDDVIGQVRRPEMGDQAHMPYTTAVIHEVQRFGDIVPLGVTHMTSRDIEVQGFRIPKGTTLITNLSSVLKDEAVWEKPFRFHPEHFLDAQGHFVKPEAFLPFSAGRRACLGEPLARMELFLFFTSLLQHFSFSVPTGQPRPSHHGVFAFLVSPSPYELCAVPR

[15] = molecular target: T5, Cytochrome P450 3A4; assay: Inhibition of human recombinant CYP3A4 coexpressed in Escherichia coli; assay type: ADME; outline: as §3
[16] = molecular target: T7, Cytochrome P450 2C19 (Homo sapiens, UniProt P33261); assay: Inhibition of human recombinant CYP2C19 coexpressed in Escherichia coli; assay type: ADME; outline: as §3
T7 sequence (P33261 whole entry): as the sequence (P33261 whole entry) above

[17] = molecular target: T8, Cytochrome P450 2D6 (Homo sapiens, UniProt P10635); assay: Inhibition of human recombinant CYP2D6 coexpressed in Escherichia coli; assay type: ADME; outline: as §3
T8 sequence (P10635 whole entry): as the sequence (P10635 whole entry) above

[18] = molecular target: T7, Cytochrome P450 2C19; assay: Activity of human recombinant CYP2C19 assessed as enzyme contribution towards compound metabolism at 37 degC; assay type: ADME; outline: as §1
[19] = molecular target: T8, Cytochrome P450 2D6; assay: Activity of human recombinant CYP2D6 assessed as enzyme contribution towards compound metabolism at 37 degC; assay type: ADME; outline: as §1
[20] = molecular target: CYP2C9 (Homo sapiens, UniProt P11712); assay: Time dependent inhibition of human recombinant CYP2C9 coexpressed in Escherichia coli at 50 uM using diclofenac as probe; assay type: ADME; outline: as §2
CYP2C9, sequence (P11712 whole entry): as the sequence (P11712 whole entry) above

[21] = molecular target: T2, Cytochrome P450 2C9; assay: Inhibition of human recombinant CYP2C9 coexpressed in Escherichia coli; assay type: ADME; outline: as §3

logD [1] | Activity [3] | inhibition at 50 µM [4] | CYP isoform contribution to compound metabolism [5] | microsomal CLint [6] | inhibition at 50 µM [7] | inhibition at 50 µM [8] | Activity [9] | IC50 [10] | Activity [11] | inhibition at 50 µM [12] | IC50 [13] | inhibition at 50 µM [14] | IC50 [15] | IC50 [16] | IC50 [17] | Activity [18] | Activity [19] | inhibition at 50 µM [20] | IC50 [21] | also measured | SMILES
3.2 | – | – | – | – | – | – | – | – | – | – | – | – | – | – | – | – | – | – | – | pKa [2]: 3.5 | CCOC(=O)N1CCN(Cc2nnc(-c3cc(Cl)ccc3F)o2)CC1
– | 0% | < 19% | 0.3% | 50 µL/min/mg | < 7% | < 7% | 0.2% | > 20 µM | 91.5% | < 13% | > 20 µM | < 9% | > 20 µM | > 20 µM | > 20 µM | 7.9% | 0.1% | < 19% | > 20 µM | – | O=C(NC1CCCCC1)c1nc(CS(=O)(=O)c2ccccc2)no1
4.8 | – | – | – | – | – | – | – | – | – | – | – | – | – | – | – | – | – | – | – | pKa [2]: 3.4 | CCOC(=O)N1CCN(Cc2nc(-c3cccc(Cl)c3)no2)CC1
– | 0.2% | < 12% | 0% | > 300 µL/min/mg | 30% | < 10% | 0.2% | > 20 µM | 99.5% | < 14% | > 20 µM | < 11% | 14.2 µM | > 20 µM | > 20 µM | 0.1% | 0% | < 19% | > 20 µM | – | Clc1cc(-c2nc(CSc3nnc(-c4ccncc4)n3C3CC3)no2)ccn1
5.1 | 0.9% | < 12% | 1% | 9 µL/min/mg | 9% | < 7% | 1.5% | > 20 µM | 92.1% | < 13% | > 20 µM | < 9% | > 20 µM | > 20 µM | 10.2 µM | 2.2% | 2.3% | < 19% | – | pKa [2]: 6.7 | c1ccc(CN2CCN(Cc3nc(-c4ccccc4)no3)CC2)cc1
– | 0% | < 12% | 0% | < 5 µL/min/mg | < 7% | < 10% | 0% | > 20 µM | 0% | < 14% | > 20 µM | < 11% | > 20 µM | 9.8 µM | 5.7 µM | 0% | 100% | < 19% | 1.7 µM | – | O=C(NCc1ccncc1)c1nnc(CS(=O)(=O)c2ccccc2)o1
– | 1.5% | < 12% | 4.7% | 83 µL/min/mg | < 7% | < 7% | 29.5% | 2.4 µM | 17.7% | < 13% | > 20 µM | < 9% | 10.2 µM | 1.2 µM | 10 µM | 38% | 8.6% | < 19% | 17.6 µM | – | c1cc(-c2noc(C3CCCCC3)n2)ccn1
– | 0% | < 12% | 0% | 8 µL/min/mg | < 7% | < 10% | 0% | > 20 µM | 100% | < 14% | > 20 µM | < 11% | > 20 µM | > 20 µM | > 20 µM | 0% | 0% | < 19% | > 20 µM | – | Clc1cc(-c2nnc(CSc3nnc(-c4ccncc4)n3C3CC3)o2)ccn1
3.1 | – | – | – | – | – | – | – | – | – | – | – | – | – | – | – | – | – | – | – | pKa [2]: 2.1 | CN(Cc1nc2ccccc2c(=O)[nH]1)Cc1nc(-c2ccccc2)no1
– | 0% | < 12% | 0% | < 5 µL/min/mg | < 7% | < 7% | 0% | > 20 µM | 52.2% | < 13% | > 20 µM | < 9% | > 20 µM | > 20 µM | > 20 µM | 45.4% | 2.4% | < 19% | > 20 µM | – | O=C(NC1CCCCC1)c1nnc(CS(=O)(=O)c2ccccc2)o1
3.3 | – | – | – | – | – | – | – | – | – | – | – | – | – | – | – | – | – | – | – | pKa [2]: 3.5 | CCOC(=O)N1CCN(Cc2nnc(-c3cccc(Cl)c3)o2)CC1

From ChEMBL document CHEMBL2069246, “Oxadiazoles in medicinal chemistry” (J Med Chem, 2012)
